The target in the experiment is T1, ABHD5 / PLIN1 (luciferase complementation) (Mus musculus, UniProt Q9DBL9).
T1 sequence (Q9DBL9 1-351): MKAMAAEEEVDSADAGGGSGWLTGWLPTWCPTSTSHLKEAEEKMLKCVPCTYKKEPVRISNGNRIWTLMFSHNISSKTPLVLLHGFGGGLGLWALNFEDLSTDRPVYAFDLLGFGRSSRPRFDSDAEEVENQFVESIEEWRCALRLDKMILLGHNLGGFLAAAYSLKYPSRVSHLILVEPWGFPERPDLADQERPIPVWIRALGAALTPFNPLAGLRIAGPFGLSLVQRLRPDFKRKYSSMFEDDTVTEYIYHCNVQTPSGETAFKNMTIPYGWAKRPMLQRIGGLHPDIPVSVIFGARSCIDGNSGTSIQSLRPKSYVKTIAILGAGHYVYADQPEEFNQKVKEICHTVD
T1 sequence (Q8CGN5 1-517 partner): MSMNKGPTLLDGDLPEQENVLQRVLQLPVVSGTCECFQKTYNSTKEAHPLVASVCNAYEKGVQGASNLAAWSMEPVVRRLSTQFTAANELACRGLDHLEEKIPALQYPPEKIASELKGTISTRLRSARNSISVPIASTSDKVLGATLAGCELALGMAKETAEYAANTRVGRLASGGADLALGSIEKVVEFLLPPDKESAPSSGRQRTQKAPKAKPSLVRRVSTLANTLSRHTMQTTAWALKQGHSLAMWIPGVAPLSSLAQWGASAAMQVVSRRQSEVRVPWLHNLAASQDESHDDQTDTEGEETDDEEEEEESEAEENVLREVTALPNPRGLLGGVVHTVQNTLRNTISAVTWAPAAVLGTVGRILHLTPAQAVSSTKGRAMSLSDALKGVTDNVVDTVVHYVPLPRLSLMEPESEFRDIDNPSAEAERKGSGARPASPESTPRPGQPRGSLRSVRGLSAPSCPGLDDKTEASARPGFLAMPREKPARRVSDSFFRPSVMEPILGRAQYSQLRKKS
Nature of the experiment: luciferase complementation, disruption of ABHD5-PLIN1 binding. It counts as biochemical. Conditions: mixed 293T lysates, 4 h, room temperature; n=8. An outline of the steps: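 Lysates are prepared separately from transfected 293T cells and equal amounts of each are combined. Test compound is added in DMSO, with a DMSO vehicle control. After 4 h at room temperature, complementation is read as luciferase activity.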

As a reminder, the IC50 is the concentration that inhibits the measured activity by half. High values mean lower potency, low ones higher potency. The molecule `Cc1ccc2c(CC(=O)N3CCN(S(=O)(=O)c4ccc5c(c4)OCCO5)CC3)coc2c1` [SR-4559] gave an IC50 of 510 ± 60 nM.

The molecule `CCCCNC(=O)Nc1ccc2c(c1)N(C)C(=O)c1ccccc1S2` [SR-4995] showed an IC50 of 200 ± 30 nM. Compared with the last molecule, the IC50 is about 2.5-fold lower.

These data come from paper PMC4862007 (Cell metabolism, 2015).
